NR2E3 ag-1: NR2E3 (human) agonism | GST-NR2E3/biotin-RetCOR TR-FRET, 1536-well | Q9Y5X4 | inhibition of corepressor binding, % at 4.78 µM | actives 0.12% (n = 320,000);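 active = percent inhibition above the cutoff of mean plus 3 SD of all tested compounds, set per screening campaign, cut at about 20% in these data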
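Format: 1536-well format; test system: GST-NR2E3 and biotin-RetCOR proteins; read-out basis: percent inhibition of TR-FRET ratio; timing: 5 h incubation at 4 °C; detection: time-resolved FRET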
NR1D1 modulator: modulates human Rev-erb alpha binding to DNA. Rev-erbα–FITC-DNA binding, fluorescence polarization, 90 min. activity, % at 10 µM. actives 0.79% (n = 370,000);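 active = activity above about 14%, limit read from the data; passing the limit was not always enough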
Target sequence (P20393 whole entry, looked up): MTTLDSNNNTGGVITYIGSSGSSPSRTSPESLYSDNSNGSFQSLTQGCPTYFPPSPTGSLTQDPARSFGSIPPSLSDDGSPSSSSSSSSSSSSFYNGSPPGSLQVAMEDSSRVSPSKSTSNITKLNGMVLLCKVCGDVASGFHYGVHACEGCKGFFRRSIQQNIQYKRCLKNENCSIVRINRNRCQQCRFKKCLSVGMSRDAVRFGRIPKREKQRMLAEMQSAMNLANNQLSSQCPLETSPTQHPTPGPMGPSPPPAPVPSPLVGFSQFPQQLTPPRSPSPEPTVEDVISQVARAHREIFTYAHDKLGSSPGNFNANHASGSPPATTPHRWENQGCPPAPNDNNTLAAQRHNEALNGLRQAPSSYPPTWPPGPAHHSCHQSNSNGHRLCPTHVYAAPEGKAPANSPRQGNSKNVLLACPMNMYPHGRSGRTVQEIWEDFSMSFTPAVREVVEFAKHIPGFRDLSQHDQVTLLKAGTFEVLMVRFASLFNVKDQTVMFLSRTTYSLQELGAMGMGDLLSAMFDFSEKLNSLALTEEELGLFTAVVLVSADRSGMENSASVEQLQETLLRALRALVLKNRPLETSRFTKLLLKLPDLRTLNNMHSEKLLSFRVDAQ
NR2E3 ag-2: activates human NR2E3 receptor | CHO-S Gal4-NCOR/VP16-NR2E3 two-hybrid, luciferase | actives 0.35% (n = 360,000) | inhibition of corepressor binding, % at 3.98 µM | Q9Y5X4;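 active = inhibition above the mean of all tested compounds plus 3 SD, cut at about 70% in these data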;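 note: higher means lower luciferase signal from less NR2E3 corepressor binding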
PG9 Ab binder: binds the HIV-1 gp120 antibody PG9; TR-FRET gp120-PG9 antibody binding; inhibition, % at 6.7 µM; actives 0.43% (n = 360,000); AID 624416; in the data active = inhibition above about 8.5%
Neddylation inh: cullin neddylation inhibition; actives 0.58% (n = 360,000); calls only at 25 µM; AID 651699; TR-FRET cullin neddylation, biochemical; P61081+Q13564; in the data active = inhibition above about 36%
PG9 binder conf: confirmation of small molecules binding HIV-1 gp120 antibody PG9; shares compounds with PG9 Ab binder; TR-FRET PG9 antibody binding, biochemical; inhibition, % at 6.7 µM; actives 90% (n = 1,500); in the data active = inhibition above about 9%
PGV04 counter: PGV04 control antibody binding, counter-screen; shares compounds with PG9 Ab binder; TR-FRET PGV04 antibody-gp120 binding, biochemical; inhibition, % at 6.7 µM; actives 95% (n = 1,500); in the data active = inhibition above about 9.5%
PG9 binder DR: PG9 antibody binding, dose response | 95 tested, under 10 active | IC50, µM | shares compounds with PG9 Ab binder | TR-FRET PG9 antibody-gp120 binding inhibition | AID 651848; in the data active = IC50 below about 10 µM
PGV04 DR counter: counter-screen for PG9 binders: binding to control antibody PGV04; shares compounds with PG9 Ab binder; TR-FRET binding to control antibody PGV04; IC50, µM; actives 20% (n = 95)
PG126 DR counter: PG126 binding, dose response counter-screen | shares compounds with PG9 Ab binder | TR-FRET binding to antibody PG126, counterscreen | IC50, µM | actives 20% (n = 95) | AID 651939
Rev-erbA confirm: confirmation of modulators of human Rev-erb alpha DNA binding; shares compounds with NR1D1 modulator; Rev-erb alpha FITC-DNA binding, fluorescence polarization, 90 min; activation, % at 25 µM; actives 61% (n = 3,000);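 active = activation at or above a set limit, or at least 3 SD above the negative control mean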
RORg counter: affects RORgamma DNA binding in a Rev-erb alpha counter-screen; purified RORgamma protein-FITC-DNA binding, fluorescence polarization; shares compounds with NR1D1 modulator; actives 8% (n = 910); AID 1259320; IC50, µM;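 active = Compounds whose fitted half-maximal concentration for disrupting protein-DNA binding is below 10 micromolar; the record names Rev-erb in its text, so the target is in doubt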
A number is an active result; i = inactive; nt = not tested or not shown. An excerpt weighted towards active compounds, which were near 2% of everything screened. Cut-off read from the data, not from the text of the source, unless noted: active = IC50 below about 9 µM; inactive = the rest.

SMILES	NR2E3 ag-1	NR1D1 modulator	NR2E3 ag-2	PG9 Ab binder	Neddylation inh	PG9 binder conf	PGV04 counter	Rev-erbA confirm	others
N#Cc1c(N)nc(SCc2ccccn2)c(C#N)c1-c1cccs1	i	i	i	i	i	nt	nt	nt
c1ccc2nc(-c3ccc(N4CCOCC4)cc3)ccc2c1	i	90	i	39	i	45	42	64	PG9 binder DR=i;PGV04 DR counter=3.7;PG126 DR counter=4.2;RORg counter=i
Cc1ccccc1C(=O)NCCCCc1ccccc1	i	i	i	i	i	nt	nt	nt
N#CCCCCN1c2cccc3cccc(c23)S1(=O)=O	i	i	i	i	nt	nt	nt	nt
Cc1ccc(-n2nnnc2SCC(=O)c2ccc3c(c2)NC(=O)CO3)c(C)c1	i	25	i	13	i	11	30	24
CSc1nc(-c2ccc(Cl)cc2)nc(N)c1C#N	i	29	i	25	i	49	67	i
COc1ccc(CSc2nnc(SCC(=O)Nc3ccccc3-c3ccccc3)s2)cc1	nt	i	nt	nt	nt	nt	nt	nt
NC1=NC(=O)/C(=C/c2ccc(-c3ccc(S(N)(=O)=O)cc3)o2)S1	i	i	i	i	i	nt	nt	nt
CN[C@H]1C[C@H]2c3[nH]c4cccc(-c5ccccc5)c4c3CCN2C[C@H]1[C@H](C)O	nt	i	nt	nt	nt	nt	nt	nt
COc1ccccc1NC(=O)c1sc2ncn(Cc3cccc4ccccc34)c(=O)c2c1C	i	117.5	i	12.7	i	10.9	24.1	49.1	RORg counter=i
COc1ccc(-c2coc3c(C(=O)N4CCN(C)CC4)cccc23)c(C)c1	nt	i	i	i	i	nt	nt	nt
COc1ccccc1CNC(=O)COC(=O)c1cccnc1SCC(=O)NCc1ccccc1OC	i	46.7	i	18.9	i	29.5	42.9	31.1	RORg counter=i
Cn1c(-c2ccc(C=O)s2)nc2c3ccccc3c3ccccc3c21	i	134.8	i	8.9	nt	i	i	113.8
O=C(CSc1nc2ccccc2[nH]1)Nc1ccc(N2CCOCC2)cc1	i	i	i	i	i	nt	nt	nt
Cc1ccc(-c2nnc(-c3cccc4ccccc34)o2)cc1	nt	i	i	i	nt	nt	nt	nt
Cc1ccc(-n2c(SCC(=O)NCc3ccco3)nc3sc4c(c3c2=O)CC(C)(C)SC4)cc1	i	71	i	16	i	20	32	64	RORg counter=5.6
Cc1sc2ncnc(N3CCC(C(=O)Nc4ccc(C#N)cc4)CC3)c2c1C	i	27	i	15	i	16	10	19	PG9 binder DR=i;PGV04 DR counter=8.4;PG126 DR counter=8.7
COC(=O)C1CCN(C(=O)COC(=O)CNC(=O)c2ccc(Cl)cc2Cl)CC1	i	i	i	i	i	nt	nt	nt
COC(=O)[C@@H](NCc1ccc(OC)c(B(O)O)c1)C(C)C	nt	i	i	i	i	nt	nt	nt
O=c1sc(N2CCN(c3ccc(F)cc3)CC2)nc2ccsc12	i	146	i	23	i	57	83	96	RORg counter=i
O=C(CSc1ncnc2c1oc1ccccc12)Nc1cccc(F)c1	i	343	i	69	i	67	87	322	RORg counter=i
COc1cc(OC)cc(-c2oc(=O)c3cc(OC)c(OC)cc3c2C#CCCO)c1	nt	20.8	i	24.7	i	36.2	42.0	i
Cc1ccc2nc(SCC(=O)Nc3cc(C)on3)c(C)cc2c1	i	40	i	18	i	26	44	21
Fc1cccc(CNC(=S)OC2CCC23CCC(c2ccccc2)CC3)c1 (centres undefined)	nt	i	nt	nt	nt	nt	nt	nt
Cc1ccccc1NC(=O)c1sc(NC(=O)COc2ccccc2)c(C#N)c1C	i	74	i	34	i	37	53	58	RORg counter=i
SMILES	NR2E3 ag-1	NR1D1 modulator	NR2E3 ag-2	PG9 Ab binder	Neddylation inh	PG9 binder conf	PGV04 counter	Rev-erbA confirm	others
Cc1sc2ccccc2c1CNC[C@H]1O[C@@H](n2cnc3c(N)ncnc32)[C@H](O)[C@@H]1O	nt	i	i	i	i	nt	nt	nt
Cc1cc(-c2cccc(Br)c2)c(C#N)c(N)n1	i	21.3	i	33.5	i	37.9	61.3	i
O=C(NCC1CCCO1)c1cc(-c2ccccc2)nc2ccc(Br)cc12 (centres undefined)	i	33	i	15	i	19	25	26
Cc1ccccc1NC(=O)COC(=O)c1ccc2c(c1)OCCO2	nt	i	i	i	i	nt	nt	nt
Cc1cccc(-c2nnc(SCC(=O)Nc3cccc4ccccc34)n2Cc2ccco2)c1	nt	i	nt	nt	nt	nt	nt	nt
CCc1ccc2[nH]c3nc(N/N=C/c4ccc(O)cc4O)nnc3c2c1	i	i	i	i	i	nt	nt	nt
C/C(=N\NC(=O)c1ccc(F)cc1)c1ccccn1	i	i	i	i	i	nt	nt	nt
O=C(CSc1ncnc2c1oc1ccccc12)NCc1ccc(F)cc1	i	395	i	51	i	25	74	434	RORg counter=i
O=C(c1cc2cc(Cl)ccc2[nH]1)N1CCN(c2ccccn2)CC1	i	51	i	27	i	i	23	41	RORg counter=5.4
COC(=O)c1c(NC(=O)CN2C(=O)NC3(CCc4ccccc4C3)C2=O)sc2c1CCCCC2 (centres undefined)	i	30	i	15	i	22	34	26
CC(C)Nc1nc(-c2ccncc2)nc(-c2ccccc2)c1C#N	i	40	i	9.1	i	43	61	i
N#Cc1c(N)nc(SCC(=O)NCc2ccc3c(c2)OCO3)c(C#N)c1-c1cccs1	i	85	i	50	i	23	40	54	RORg counter=i
O=C1Nc2cccc3c2N(CCC3)C2=C1CCC2	nt	i	i	i	i	nt	nt	nt
O=C(CSc1nnc(Cc2ccccc2)o1)c1ccc(F)cc1	i	i	i	i	i	nt	nt	nt
CCOC(=O)CSc1nc(N)c(C#N)c(-c2ccc(OC)cc2)c1C#N	i	76	i	63	i	68	23	55	PG9 binder DR=7.6;PGV04 DR counter=6.1;PG126 DR counter=7
N#Cc1c(-c2ccccc2)cc(-c2ccccc2)nc1Br	i	28.5	i	8.7	i	14.1	17.4	i

Source: PubChem BioAssay (several laboratories)
